Laboratory results as given in ChEMBL document CHEMBL1136794, “l-2',3'-Didehydro-2',3'-dideoxy-3'-fluoronucleosides: synthesis, anti-HIV activity, chemical and enzymatic stability, and mechanism of resistance” (J Med Chem, 2003).

Key:
[1] = Cytotoxicity determined in uninfected PHA-stimulated human PBM cells (PBMCs), expressed as IC50; type: functional, cell-based; conditions: PBMC
Procedure, shortened: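 Uninfected PHA-stimulated PBM cells from seronegative donors, isolated by single-step Ficoll-Hypaque, were seeded at 5 × 10⁴ cells/well with 10-fold serial drug dilutions. After 5 days at 37 °C in 5% CO2, MTT dye was added overnight, formazan solubilized 5 h, and absorbance read at 570 nm.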

CCRF-CEM = test: Cytotoxicity determined in (T-lymphoblastoid cell line) CEM cells, expressed as IC50; type: functional, cell-based; conditions: Homo sapiens
Procedure, shortened: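 CEM T-lymphoblastoid cells were seeded in log phase at 2.5 × 10³ cells/well with 10-fold serial drug dilutions and incubated 4 days at 37 °C in 5% CO2. Viability was read as MTT reduction: dye added overnight, formazan solubilized 5 h, absorbance at 570 nm.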

Vero = test: Cytotoxicity determined in (african green monkey kidney) Vero cells, expressed as IC50; type: functional, cell-based; conditions: Chlorocebus sabaeus
Procedure, shortened: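 Vero cells were seeded in log phase at 5 × 10³ cells/well with 10-fold serial drug dilutions and incubated 3 days at 37 °C in 5% CO2. Viability was read by MTT: overnight dye incubation, 5 h solubilization, absorbance at 570 nm.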

[2] = Activity against wild-type virus (HIV-1XXBRU) in human PBM cells, expressed as EC50
[3] = Half life determined at pH 2 buffer solution; type: ADME
Procedure, shortened: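 Nucleosides were held in pH 2 buffer and followed by TLC every 10 min for the first 3 h, then up to 6 h, to estimate half-life.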

[4] = Activity against Lamivudine-resistant virus (HIV-1M184V) in human PBM cells, expressed as EC90; type: functional; conditions: PBMC
Procedure, shortened: (§1)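 PHA-stimulated (2-3 days) human PBM cells from seronegative donors, bulk-infected 1 h with molecular clones HIV-1 xxBru or M184V (100 TCID50/1 × 10⁷ cells in flask, or 200 TCID50/6 × 10⁵ cells/well in 24-well plate), then added to 10-fold serial compound dilutions. RPMI-1640 with IL-2 and DEAE-dextran; 5 days, 37 °C, 5% CO₂. Supernatant RT activity read out; EC50/EC90 by median effect method.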

[5] = Activity against Lamivudine-resistant virus (HIV-1M184V) in human PBM cells, expressed as EC50; type: functional, cell-based; procedure, shortened: as §1
[6] = Fold increase ratio of HIV-1M184V to HIV-1XXBRU; type: functional
Procedure, shortened: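 PHA-stimulated PBM cells were infected for 1 h with the molecular clones HIV-1 xxBru (wild type) or HIV-1 M184Vpitt, then cultured 5 days with 10-fold serial dilutions. EC50 came from supernatant RT activity by the median effect method, and the ratio was taken as mutant EC50 over wild-type EC50.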

Row | Compound | IC50 [1] [µM] | IC50 (CCRF-CEM) [µM] | IC50 (Vero) [µM] | EC50 [2] [µM] | half-life [3] [h] | EC90 [4] [µM] | EC50 [5] [µM] | FI [6]
1 | Nc1nc(=O)n([C@H]2CC(F)(F)[C@H](CO)O2)cc1F | > 100 | > 100 | > 100 |  |  |  |  | 
2 | Nc1ccn([C@@H]2C=C(F)[C@H](CO)O2)c(=O)n1 | 86.9 | > 100 | > 100 | 0.023 | 48 | 15.7 | 2.4 | 104
3 | Nc1nc(O)c2ncn([C@H]3CC(F)(F)[C@H](CO)O3)c2n1 | > 100 | > 100 | > 100 |  |  |  |  | 
4 | Cc1cn([C@H]2C=C(F)[C@H](CO)O2)c(=O)nc1O | > 100 | > 100 | > 100 |  |  |  |  | 
5 | Cc1cn([C@H]2C[C@H](N=[N+]=[N-])[C@@H](CO)O2)c(=O)[nH]c1=O [ZIDOVUDINE] |  |  |  | 0.01 |  | 0.025 | 0.003 | 0.3
6 | Nc1ccn([C@H]2CC(F)(F)[C@H](CO)O2)c(=O)n1 | > 100 | > 100 | > 100 |  |  |  |  | 
7 | Nc1ncnc2c1ncn2[C@@H]1CC(F)(F)[C@H](CO)O1 | > 100 | > 100 | > 100 |  |  |  |  | 
8 | Nc1nc(O)c2ncn([C@H]3C=C(F)[C@H](CO)O3)c2n1 | > 100 | > 100 | > 100 |  |  |  |  | 
9 | OC[C@@H]1O[C@H](n2cnc3c(O)ncnc32)CC1(F)F | > 100 | > 100 | > 100 |  |  |  |  | 
10 | OC[C@H]1O[C@@H](n2cnc3c(O)ncnc32)C=C1F | > 100 | > 100 | > 100 |  |  |  |  | 
11 | Nc1nc(O)c2ncn([C@@H]3C=C(F)[C@H](CO)O3)c2n1 | 17.4 | 58.4 | 36.5 |  |  |  |  | 
12 | Nc1nc(=O)n([C@H]2C=C(F)[C@H](CO)O2)cc1F | > 100 | > 100 | > 100 |  |  |  |  | 
13 | Nc1ncnc2c1ncn2[C@H]1CC(F)(F)[C@H](CO)O1 | > 100 | > 100 | > 100 |  |  |  |  | 
14 | Nc1ncnc2c1ncn2[C@H]1C=C(F)[C@H](CO)O1 | > 100 | > 100 | > 100 |  |  |  |  | 
15 | Cc1cn([C@@H]2C=C(F)[C@H](CO)O2)c(=O)nc1O | > 100 | > 100 | > 100 |  |  |  |  | 
16 | Cc1cn([C@H]2CC(F)(F)[C@H](CO)O2)c(=O)[nH]c1=O | > 100 | > 100 | > 100 |  |  |  |  | 
17 | O=c1nc(O)ccn1[C@@H]1CC(F)(F)[C@H](CO)O1 | > 100 | > 100 | > 100 |  |  |  |  | 
18 | Nc1nc(=O)n([C@@H]2C=C(F)[C@H](CO)O2)cc1F | > 100 | > 100 | > 100 | 0.009 |  | 67.4 | 10.9 | 1210
19 | Nc1nc(O)c2ncn([C@@H]3CC(F)(F)[C@H](CO)O3)c2n1 | > 100 | > 100 | > 100 |  |  |  |  | 
20 | Nc1ccn([C@@H]2CC(F)(F)[C@H](CO)O2)c(=O)n1 | > 100 | > 100 | > 100 |  |  |  |  | 
21 | O=c1ccn([C@H]2C=C(F)[C@H](CO)O2)c(=O)[nH]1 | > 100 | > 100 | > 100 |  |  |  |  | 
22 | Cc1cn([C@@H]2CC(F)(F)[C@H](CO)O2)c(=O)nc1O | > 100 | > 100 | > 100 |  |  |  |  | 
23 | Nc1ncnc2c1ncn2[C@@H]1C=C(F)[C@H](CO)O1 | > 100 | > 100 | > 100 |  |  |  |  | 
24 | Nc1nc(=O)n([C@@H]2CC(F)(F)[C@H](CO)O2)cc1F | > 100 | > 100 | > 100 |  |  |  |  | 
25 | Nc1ccn([C@H]2C=C(F)[C@H](CO)O2)c(=O)n1 | > 100 | > 100 | > 100 |  |  |  |  | 
26 | OC[C@@H]1O[C@@H](n2cnc3c(O)ncnc32)CC1(F)F | > 100 | > 100 | > 100 |  |  |  |  | 
27 | O=c1nc(O)ccn1[C@@H]1C=C(F)[C@H](CO)O1 | > 100 | 30.1 | > 100 |  |  |  |  | 
28 | Nc1ccn([C@@H]2CC[C@H](CO)O2)c(=O)n1 |  |  |  | 0.17 | 1 | 28.2 | 2.9 | 17
29 | O=c1nc(O)ccn1[C@H]1CC(F)(F)[C@H](CO)O1 | > 100 | > 100 | > 100 |  |  |  |  | 
30 | Nc1ccn([C@@H]2CS[C@H](CO)O2)c(=O)n1 [LAMIVUDINE] |  |  |  | 0.035 |  | > 100 | > 100 | > 2860
